Reference: BindingDB's records for doi:10.1021/jm001008m (University of The Saarland, 2000)

What was measured:
[1] = target: T1, Steroid 17-alpha-hydroxylase/17,20 lyase (Rattus norvegicus, UniProt P11715); experiment: Evaluated for the inhibitory activity towards Cytochrome P450 17 rat enzyme using testicular microsome at 25 uM of substrate (progesterone)
T1 sequence (P11715 whole entry): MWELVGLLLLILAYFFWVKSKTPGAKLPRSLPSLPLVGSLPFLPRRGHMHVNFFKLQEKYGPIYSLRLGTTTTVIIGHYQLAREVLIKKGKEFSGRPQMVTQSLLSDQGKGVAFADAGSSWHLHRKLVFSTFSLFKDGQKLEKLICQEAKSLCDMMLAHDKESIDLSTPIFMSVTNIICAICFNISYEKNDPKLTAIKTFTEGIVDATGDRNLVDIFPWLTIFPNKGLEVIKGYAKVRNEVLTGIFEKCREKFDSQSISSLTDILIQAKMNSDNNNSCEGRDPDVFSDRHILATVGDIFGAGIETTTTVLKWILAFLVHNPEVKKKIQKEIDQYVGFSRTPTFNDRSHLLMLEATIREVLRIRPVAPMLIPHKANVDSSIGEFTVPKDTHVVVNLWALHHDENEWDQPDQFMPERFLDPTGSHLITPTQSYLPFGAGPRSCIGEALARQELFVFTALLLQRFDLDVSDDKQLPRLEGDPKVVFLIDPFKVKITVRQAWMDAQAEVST
In short: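 Testicular microsomes (human for human enzyme, rat for rat enzyme) incubated with progesterone substrate at 25 µM; product measured by RP-HPLC with UV detection. IC50 = concentration giving 50% inhibition, mean of at least two experiments.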

[2] = target: T2, 3-oxo-5-alpha-steroid 4-dehydrogenase 2 (Homo sapiens, UniProt P31213); experiment: Evaluated for the inhibitory activity against human steroid 5-alpha-reductase type 2 from human BPH tissue at 210 nM of testosterone
T2 sequence (P31213 whole entry): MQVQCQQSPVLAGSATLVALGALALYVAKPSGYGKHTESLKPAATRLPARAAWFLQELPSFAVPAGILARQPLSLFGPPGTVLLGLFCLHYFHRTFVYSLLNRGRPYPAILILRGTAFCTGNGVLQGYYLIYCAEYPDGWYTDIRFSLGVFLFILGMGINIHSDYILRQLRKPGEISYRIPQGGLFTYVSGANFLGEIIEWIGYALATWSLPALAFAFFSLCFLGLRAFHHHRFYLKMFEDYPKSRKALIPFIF
In short: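 Enzyme from prostate homogenate of BPH patients, assayed at pH 5.5 with radiolabeled testosterone at 210 nM; product separated by HPLC. IC50 taken as inhibitor concentration giving 50% inhibition; mean of at least two experiments.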

[3] = target: T3, Steroid 17-alpha-hydroxylase/17,20 lyase (Homo sapiens, UniProt P05093); experiment: Evaluated for the inhibitory activity towards Cytochrome P450 17 human enzyme using testicular microsome at 25 uM of substrate (progesterone)
T3 sequence (P05093 whole entry): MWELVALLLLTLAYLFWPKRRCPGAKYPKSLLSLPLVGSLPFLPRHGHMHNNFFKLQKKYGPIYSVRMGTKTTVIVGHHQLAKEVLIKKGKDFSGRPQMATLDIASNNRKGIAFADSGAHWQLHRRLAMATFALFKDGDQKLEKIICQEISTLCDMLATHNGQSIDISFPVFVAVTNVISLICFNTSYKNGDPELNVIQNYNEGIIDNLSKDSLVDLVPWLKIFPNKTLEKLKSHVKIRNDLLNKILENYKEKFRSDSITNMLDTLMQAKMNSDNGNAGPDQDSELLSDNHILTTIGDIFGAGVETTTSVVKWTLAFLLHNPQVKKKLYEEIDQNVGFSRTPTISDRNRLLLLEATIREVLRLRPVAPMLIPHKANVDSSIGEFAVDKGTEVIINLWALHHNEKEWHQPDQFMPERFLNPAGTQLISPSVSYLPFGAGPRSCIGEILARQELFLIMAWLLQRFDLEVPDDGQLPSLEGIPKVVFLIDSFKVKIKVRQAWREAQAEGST

IC50 [1]: > 125000 nM | IC50 [2]: 580 nM | IC50 [3]: > 2500 nM
Structure (SMILES): CC(N=O)[C@H]1CCC2C3CCC4=CC(=O)CCC4(C)C3CCC21C (stereo partly drawn) [17-(1-Hydroxyimino-ethyl)-10,13-dimethyl-1,2,6,7,8,9,10,11,12,13,14,15,16,17-tetradecahydro-cyclopenta[a]phenanthren-3-one]
